Results from ChEMBL document CHEMBL4177770, “Discovery of MK-6169, a Potent Pan-Genotype Hepatitis C Virus NS5A Inhibitor with Optimized Activity against Common Resistance-Associated Substitutions” (J Med Chem, 2018).
Residue numbers refer to the chain shown, from its start.

Assays:
[1] = biological target: T1, Nonstructural protein 5A (Hepatitis C virus) (UniProt Q5L478); assay: Inhibition of NS5A A92K mutant in HCV genotype 1b infected in HuH7 replicon cells assessed as decrease in viral replication after 3 days by RT-PCR method; format: cell-based; details: Hepatitis C virus subtype 1b
T1 sequence (whole entry): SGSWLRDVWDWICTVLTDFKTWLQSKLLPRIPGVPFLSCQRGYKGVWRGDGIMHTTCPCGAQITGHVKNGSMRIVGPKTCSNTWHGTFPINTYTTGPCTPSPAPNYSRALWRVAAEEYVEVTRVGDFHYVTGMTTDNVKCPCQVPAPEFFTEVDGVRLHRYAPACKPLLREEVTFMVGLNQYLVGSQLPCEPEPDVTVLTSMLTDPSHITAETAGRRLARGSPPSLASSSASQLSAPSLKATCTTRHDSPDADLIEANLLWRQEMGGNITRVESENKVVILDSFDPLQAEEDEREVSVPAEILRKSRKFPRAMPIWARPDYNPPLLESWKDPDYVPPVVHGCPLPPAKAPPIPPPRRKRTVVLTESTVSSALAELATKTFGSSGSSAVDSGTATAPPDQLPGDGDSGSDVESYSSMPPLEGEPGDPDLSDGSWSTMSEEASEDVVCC

[2] = Resistance ratio of EC90 for NS5A F28L mutant in HCV genotype 2a infected in HuH7 replicon cells to EC90 for NS5A in HCV genotype 1a infected in HuH7 replicon cells; format: cell-based
[3] = Resistance ratio of EC90 for NS5A A30K mutant in HCV genotype 3a infected in HuH7 replicon cells to EC90 for NS5A in HCV genotype 1a infected in HuH7 replicon cells; format: cell-based
[4] = biological target: T1, Nonstructural protein 5A (Hepatitis C virus); assay: Inhibition of NS5A P32L mutant in HCV genotype 4a infected in HuH7 replicon cells assessed as decrease in viral replication after 3 days by RT-PCR method; format: cell-based; details: Hepatitis C virus subtype 4a
[5] = Resistance ratio of EC90 for NS5A L31V mutant in HCV genotype 4a infected in HuH7 replicon cells to EC90 for NS5A in HCV genotype 1a infected in HuH7 replicon cells; format: cell-based
[6] = system: Hepatitis C virus subtype 1a; assay: Resistance ratio of EC90 for NS3 R155K/V36M double mutant in HCV genotype 1a infected in HuH7 replicon cells to EC90 for NS5A in HCV genotype 1a infected in HuH7 replicon cells; format: cell-based
[7] = system: NS3 (Hepatitis C virus), A3EZJ3 [R155K,V36M]; assay: Inhibition of NS3 R155K/V36M double mutant in HCV genotype 1a infected in HuH7 replicon cells assessed as decrease in viral replication after 3 days by RT-PCR method; format: cell-based; details: Hepatitis C virus subtype 1a
[8] = system: Hepatitis C virus subtype 1a; assay: Resistance ratio of EC90 for NS5A A92P mutant in HCV genotype 1a infected in HuH7 replicon cells to EC90 for NS5A in HCV genotype 1a infected in HuH7 replicon cells; format: cell-based
[9] = Resistance ratio of EC90 for NS5A L30H mutant in HCV genotype 4a infected in HuH7 replicon cells to EC90 for NS5A in HCV genotype 1a infected in HuH7 replicon cells; format: cell-based
[10] = Clearance in Beagle dog at 1 mg/kg, iv by LC/MS method; format: ADME, organism-based, Canis lupus familiaris; details: in vivo
How it was run: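 Beagle dogs, two animals per group, dosed IV at 1 mg/kg in 60% PEG200. Plasma was prepared from collected blood by centrifugation, and compound was quantified by LC/MS.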

[11] = Oral bioavailability in Beagle dog at 5 mg/kg by LC/MS method; format: ADME, organism-based, Canis lupus familiaris; details: in vivo
How it was run: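 Beagle dogs, two animals per dosing group. Oral dose was given in 10% TWEEN. Blood was collected and spun to plasma, and plasma compound levels were measured by LC/MS.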

[12] = biological target: T1, Nonstructural protein 5A (Hepatitis C virus); assay: Inhibition of NS5A in HCV genotype 3a infected in HuH7 replicon cells assessed as decrease in viral replication after 3 days by RT-PCR method; format: cell-based; details: Hepatitis C virus subtype 3a
[13] = system: Hepatitis C virus subtype 1a; assay: Resistance ratio of EC90 for NS5A L31V mutant in HCV genotype 1a infected in HuH7 replicon cells to EC90 for NS5A in HCV genotype 1a infected in HuH7 replicon cells; format: cell-based
[14] = system: Hepatitis C virus subtype 1a; assay: Resistance ratio of EC90 for NS3 R155K mutant in HCV genotype 1a infected in HuH7 replicon cells to EC90 for NS5A in HCV genotype 1a infected in HuH7 replicon cells; format: cell-based
[15] = system: T2, Nonstructural protein 5A (Hepatitis C virus), Q5L478 [Y93H]; assay: Inhibition of NS5A Y93H mutant in HCV genotype 1a infected in HuH7 replicon cells assessed as decrease in viral replication after 3 days by RT-PCR method; format: cell-based; details: Hepatitis C virus subtype 1a
T2 sequence (whole entry): T1 sequence (whole entry) with Y93H

[16] = Drug level in Wistar Han rat at 100 mg/kg, po measured at 24 hrs by LC/MS method; format: ADME, organism-based; details: in vivo, read-out: Drug uptake
How it was run: (§1)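 Single rising oral dose study in fed male Wistar Han rats, dosed PO in 10% TWEEN at the indicated doses. Plasma was obtained by centrifuging the blood, and compound levels were determined by LC/MS.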

[17] = system: Hepatitis C virus subtype 1a; assay: Resistance ratio of EC90 for NS5A Y93H mutant in HCV genotype 1a infected in HuH7 replicon cells to EC90 for NS5A in HCV genotype 1a infected in HuH7 replicon cells; format: cell-based
[18] = Cmax in Wistar Han rat at 100 mg/kg, po by LC/MS method; format: ADME, organism-based; design: dose 100 mg/kg, route oral; details: in vivo; how it was run: as §1
[19] = biological target: T1, Nonstructural protein 5A (Hepatitis C virus); assay: Inhibition of NS5A in HCV genotype 1b infected in HuH7 replicon cells assessed as decrease in viral replication after 3 days by RT-PCR method; format: cell-based; details: Hepatitis C virus subtype 1b

## COC(=O)N[C@H](C(=O)N1CCC[C@H]1c1ncc(-c2cc(F)c3c(c2)O[C@@H](c2ccc(C4CC4)s2)n2c-3cc3cc(-c4cnc([C@@H]5CCCN5C(=O)[C@@H](NC(=O)OC)[C@@H]5CCOC(C)(C)C5)[nH]4)ccc32)[nH]1)C(C)C
[1]
  EC90: 26 pM
[2]
  Ratio: < 1
[3]
  Ratio: 4
[4]
  EC90: 4.4 pM
[5]
  Ratio: 2
[6]
  Ratio: < 1
[7]
  EC90: 2.5 pM
[8]
  Ratio: < 1
[9]
  Ratio: 17
[10]
  clearance: 2.9 mL/min/kg
[11]
  bioavailability: 14.9%
[12]
  EC90: 1 to 6.6 pM
[13]
  Ratio: 1
[14]
  Ratio: < 1
[15]
  EC90: 33 pM
[16]
  concentration at 24 h: 72 nM
[17]
  Ratio: 8
[18]
  Cmax: 760 nM
[19]
  EC90: 4.4 pM
